Source: PubChem
proCasp7 act: procaspase-7 activators, primary screen, counter-screen for procaspase-3 activator project, biochemical, absorbance, HTS, human; activation, % at 8.5 µM; Caspase-7 (Homo sapiens), P55210; recombinant procaspase-7, Ac-DEVD-pNA absorbance 405 nm; D23A/D198A/D206A triple mutant, cannot self-cleave; scale: DMSO 0, 5 µM enzyme 100; 330,000 compounds, 0.093% hits;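 active = percent activation above the screen-wide mean plus 3 SD, cut at about 25% in these data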
Target sequence (P55210 whole entry D23A/D198A/D206A): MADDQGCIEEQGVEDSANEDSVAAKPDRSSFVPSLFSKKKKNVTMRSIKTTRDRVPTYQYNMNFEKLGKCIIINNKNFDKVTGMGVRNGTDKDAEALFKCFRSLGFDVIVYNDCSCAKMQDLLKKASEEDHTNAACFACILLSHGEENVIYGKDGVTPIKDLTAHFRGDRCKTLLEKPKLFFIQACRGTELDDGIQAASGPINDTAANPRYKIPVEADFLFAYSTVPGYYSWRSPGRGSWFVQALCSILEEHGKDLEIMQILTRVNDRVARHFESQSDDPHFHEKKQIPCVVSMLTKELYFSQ
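buffer or medium = Zinc-free HEPES/NaCl buffer, pH 7.4 | material = Procaspase-7 triple mutant (PC-7 D3A) | input = 2 µM procaspase-7 mutant as dispensed | signal = Epi-absorbance of released pNA at 405 nm, two timepoints | timing = 1 h preincubation, 2 h reaction | replicates = singlicate compound testing | evaluation = % activation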
IDE cell inh: human IDE inhibitors in live cells, primary screen, fluorescence polarization, HEK cells, FAbetaB substrate. inhibition, % at 5.59 µM. 320,000 compounds, 0.41% hits. FAbetaB cleavage;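 active = percent inhibition above the average of all tested compounds plus 3 SD, set per screening campaign, cut at about 16% in these data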;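 also: IDE supplied by intact live HEK cells; FP after avidin binding of uncleaved biotin substrate so inhibition keeps polarization high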
UBC13 polyUb: UBC13 polyubiquitin chain formation inhibitors, primary screen, biochemical, TR-FRET, uHTS. Ubiquitin-conjugating enzyme E2 N (Homo sapiens), P61088. inhibition, % at 20 µM. 330,000 compounds, 0.47% hits; in the data active = inhibition above about 45%, passing the limit was not always enough
PHOSPHO1 block: PubChem AID 1565; recombinant PHOSPHO1, absorbance phosphatase assay; inhibition, % at 13.3 µM; 290,000 compounds, 1.1% hits; in the data active = inhibition above about 60%
IDE cell activ: human IDE activators in live cells, primary screen, fluorescence polarization, HEK cells, FAbeta-B substrate; FAbeta-B cleavage; 0% vehicle, 100% cell-free pure enzyme wells; activation, % at 5.96 µM; 340,000 compounds, 0.073% hits; AID 493087, 2011;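 active = activation above the mean of all tested compounds plus 3 SD, set per screening campaign, cut at about 17% in these data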
procasp3 activ: activators of human procaspase-3 D3A mutant, primary screen, biochemical, absorbance, PC-3 D3A mutant, single concentration; Caspase-3 (Homo sapiens), P42574; recombinant procaspase-3 D3A, Ac-DEVD-pNA absorbance 405 nm; activation, % at 8.5 µM; 330,000 compounds, 0.11% hits; AID 463141, 2010;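 active = activation above the mean of all tested compounds plus 3 SD, cut at about 21% in these data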
Target sequence (P42574 whole entry D9A/D28A/D175A): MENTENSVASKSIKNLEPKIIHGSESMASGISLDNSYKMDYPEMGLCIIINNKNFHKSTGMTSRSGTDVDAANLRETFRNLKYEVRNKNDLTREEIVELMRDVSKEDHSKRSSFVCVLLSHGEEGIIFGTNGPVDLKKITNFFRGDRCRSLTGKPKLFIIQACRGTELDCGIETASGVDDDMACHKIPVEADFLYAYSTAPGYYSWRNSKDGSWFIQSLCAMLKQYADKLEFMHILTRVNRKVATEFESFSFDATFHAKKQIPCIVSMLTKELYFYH
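Assay system – Procaspase-3 D3A mutant · Benchmarks – DMSO low control, extra-enzyme high control · Technique – 405 nm absorbance of p-nitroaniline, reads at 0 and 120 min · Doses – 8.5 µM nominal · Measure – % activation between DMSO and enzyme-spiked controls · Also added – Ac-DEVD-pNA chromogenic peptide substrate · Schedule – 1 h compound preincubation, 2 h substrate hydrolysis at 25 °C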
Each line names hits and unclear results; the compound was inactive in the other large screens. Only some compounds are listed: those with a hit (about 1.9% of all), similar ones and a draw of the others.

Cc1cc(C(=O)CSc2nnc(-c3ccco3)o2)c(C)n1CC1COc2ccccc2O1 (stereo unspecified)	PHOSPHO1 block 91 (no result: proCasp7 act, IDE cell inh, UBC13 polyUb, procasp3 activ)
CCOC(=O)c1c(C)[nH]c(/C(C)=N/O)c1C	none
COc1ccc(C(=O)NNC(=O)CN2CCC(n3nnc4cc(F)ccc43)CC2)cc1	none
CCC(=O)N1CCN(c2ccc(NC(=O)c3ccc4ccccc4c3)cc2)CC1	none
COc1ccc(C2CC(c3ccc(Cl)cc3Cl)Nc3nc(N)nn32)cc1 (stereo unspecified)	PHOSPHO1 block 70
O=S(=O)(O)c1ccc(N2N=C(c3ccccc3)CC2c2ccccc2)cc1 (stereo unspecified)	none
Cn1c(=Nc2ccccc2)sc2ccccc21	none
CCCCn1c(-c2csc3ccccc23)n[nH]c1=S	PHOSPHO1 block 95
O=C(CSc1ncccc1-c1nc2ccccc2[nH]1)NCc1ccco1	PHOSPHO1 block 61.3
Cc1ccccc1N1CCN(C2CCCN(C(=O)c3cn4cccc(C)c4n3)C2)CC1 (stereo unspecified)	none (no result: proCasp7 act, IDE cell inh, procasp3 activ)
Nn1c(SCC(=O)NC(=O)NCc2ccco2)nnc1-c1ccc(OC(F)F)cc1	PHOSPHO1 block 93.0
Cc1ccccc1C(=O)c1cccn1CC(=O)NC(C)c1ccccc1 (stereo unspecified)	none
COc1ccccc1Nc1nc(-c2sc(NC(=O)CC(C)C)nc2C)cs1	PHOSPHO1 block 77
CC(C)(C)c1nnc2sc(SC/C(O)=C(\C#N)c3nc4ccccc4[nH]3)nn2c1=O	PHOSPHO1 block 71
S=C1NC(c2cccs2)=CC(c2ccc(Br)cc2)N1 (stereo unspecified)	IDE cell inh 17
CN(C)CCNC(=O)COc1ccc(C23CC4CC(CC(C4)C2)C3)cc1	PHOSPHO1 block 66
Nc1ccc(S(=O)(=O)NNC(=O)C(=O)NNc2ccccn2)cc1	UBC13 polyUb 93
CCCC(=O)Nc1nc(C)c(-c2csc(Nc3ccc(Cl)cc3)n2)s1	none
N=C1/C(=C\c2ccc(-c3cccc(C(=O)O)c3)o2)C(=O)N=C2SC=C(c3ccccc3)N12	PHOSPHO1 block 80
Cc1cc(S(=O)(=O)N2CCN(c3ccccc3F)CC2)ccc1-n1cnnn1	none
Cn1c(=S)[nH]c2ccccc21	PHOSPHO1 block 74
CCC(C(=O)OC)n1cnc2c(nnn2-c2ccc(F)cc2)c1=O (stereo unspecified)	none
Cc1nc2ccc(S(=O)(=O)NCC(=O)NCCc3ccc(Cl)cc3)cc2s1	PHOSPHO1 block 70
Cc1nnc2sc(SCC(=O)N3CCC(C)CC3)nn2c1=O	PHOSPHO1 block 66
c1ccc2oc(-c3[nH]ncc3CN(Cc3ccncc3)CC3CCCO3)cc2c1 (stereo unspecified)	PHOSPHO1 block 60
CCOC(=O)CSC1=C(C#N)C(=O)NC(c2ccc(OC)cc2)S1 (stereo unspecified)	PHOSPHO1 block 87
Cc1nn(-c2ccccc2)c(Cl)c1/C=C1\SC(=S)N(CCCCCC(=O)O)C1=O	none
COc1cccc(-n2c(SCC(=O)Nc3nc4ccccc4s3)nc3ccccc3c2=O)c1	PHOSPHO1 block 62 (no result: IDE cell activ)
O=C(CN1C(=O)NC2(CCc3ccccc32)C1=O)NCc1cccc(C(F)(F)F)c1 (stereo unspecified)	none (no result: PHOSPHO1 block)
CCOC(=O)c1sc2nc(C)n(N)c(=O)c2c1C	PHOSPHO1 block 63
Cc1cc(C)c(C#N)c(SCc2ccccc2)n1	none
CC(C)Cn1c(N)c(C(=O)COC(=O)CCNS(=O)(=O)c2ccccc2)c(=O)n(C)c1=O	none (no result: PHOSPHO1 block)
COc1cccc(S(=O)(=O)N2CCN(Cc3ccc4c(c3)OCO4)CC2)c1	none
Cc1sc2nc(CN3CCOCC3)nc(NS(=O)(=O)c3cc(Cl)ccc3Cl)c2c1C	none (no result: PHOSPHO1 block)
O=C(N/N=C/c1ccncc1)c1cc2ccccc2cc1O	PHOSPHO1 block 61 (no result: proCasp7 act, IDE cell inh, procasp3 activ)
COc1cc(COCC(O)CN2CCN(CCN3C(=O)c4cccc5cccc(c45)C3=O)CC2)cc(OC)c1OC (stereo unspecified)	none
Cc1ccc(NC(=S)NNC(=O)c2ccccc2OC(F)F)cc1	PHOSPHO1 block 86
Cc1ccc(C)c(OCCC(=O)Nc2cccc(S(=O)(=O)N3CCCCC3)c2)c1	none (no result: PHOSPHO1 block)
Cc1ccc(S(=O)(=O)N2CC(O)C2)cc1	none (no result: PHOSPHO1 block)
CC(C(=O)NCc1ccccc1Cl)N1C(=O)c2ccccc2C1=O (stereo unspecified)	none
C=CCCC(=O)Nc1nc(C)c(-c2csc(Nc3cccc(OC)c3)n2)s1	PHOSPHO1 block 104
O=C(Oc1c(Br)cc(C(=S)N2CCOCC2)cc1Br)c1ccc(Cl)cc1	PHOSPHO1 block 95.9
CC(C)CNC(=S)NNC(=O)c1ccc(OC(F)F)cc1	PHOSPHO1 block 94
CCOC(=O)C(=CNNc1cccc(Cl)c1)C(=O)OCC	PHOSPHO1 block 74
CCCc1cc(C(=O)NNC(=S)NC(C)c2ccccc2)cs1 (stereo unspecified)	PHOSPHO1 block 83
Clc1ccccc1-c1ncc2ccccn12	PHOSPHO1 block 61
CC(O)(CS(=O)(=O)Cc1ccccc1)c1ccccc1 (stereo unspecified)	none
Cc1ccc2c(Cl)c(Cc3ccccc3)c(=S)[nH]c2n1	none (no result: proCasp7 act, IDE cell inh, UBC13 polyUb, PHOSPHO1 block, procasp3 activ)
C=CCOC(=O)C1=C(C)NC(SCC(=O)Nc2nccs2)=C(C#N)C1c1ccc(Cl)cc1 (stereo unspecified)	PHOSPHO1 block 66.7
CCOC(=O)c1c(C)nc2c3ccccc3ccn12	none
COc1ccccc1-n1cnnc1SCC(=O)c1cc(C)n(Cc2cccs2)c1C	PHOSPHO1 block 63
CC1CCN(S(=O)(=O)c2ccc(N/N=C(/C#N)C(N)=O)cc2)CC1	PHOSPHO1 block 76.7
C[C@H](Nc1ncnc2sc3c(c12)CCC3)C(=O)O	PHOSPHO1 block 66.4
COc1ccccc1-n1c(CNC(=O)c2cccc([N+](=O)[O-])c2C)n[nH]c1=S	none
COc1ccccc1C(=O)N/C(=C\c1cn(S(=O)(=O)N(C)C)c2ccccc12)C(=O)N1CCCCC1	none
N#Cc1cn(Cc2ccco2)c(=O)[nH]c1=O	none (no result: proCasp7 act, IDE cell inh, UBC13 polyUb, PHOSPHO1 block, procasp3 activ)
CCc1ccc(CNC(=O)c2ccc(OC3CCN(C(C)=O)CC3)c(OC)c2)nc1	none
N#Cc1c(SCC(N)=O)nc2c(c1-c1ccncc1)CCCC2	none
C=CCOC(=O)C1=C(C)NC(SCC(=O)Nc2nccs2)=C(C#N)C1c1cccs1 (stereo unspecified)	PHOSPHO1 block 62.0
